Test results from ChEMBL document CHEMBL5576140, “Computational Design of Pore-Forming Peptides with Potent Antimicrobial and Anticancer Activities” (J Med Chem, 2024).
pIC50: −log10 of the molar value. Activity calls are given as the source filed them. The rule behind the calls is not given here.

Assays:
[1] = Toxicity in neutropenic CD-1 mouse deep thigh infection model infected with Acinetobacter baumannii ATCC 19606 assessed as body weight change at 0.16 mg/kg, ip measured after 4 days; type: organism-based; conditions: in vivo, 96 h, time 4 day
Procedure, shortened: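 Neutropenic mice infected intramuscularly in the right thigh with 10⁶ cells per mL of A. baumannii ATCC 19606. […] Body weight monitored for toxicity. Euthanasia 4 days post-infection (day 8). n = 6 per group, from three inocula.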

[2] = Hemolytic activity against human RBC incubated for 1 hr by microplate reader analysis; type: toxicity, cell-based, Erythrocyte; conditions: red blood cells (erythrocytes)
Procedure, shortened: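 Human red blood cells exposed to peptides up to 50 μM; hemolysis measured, IC50 derived where reached.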

[3] = system: Staphylococcus aureus; assay: Antimicrobial activity against Staphylococcus aureus NE1506 harboring single transposon insertion mutation in V8 protease at 30 uM incubated for 18 hrs relative to control; type: functional
Procedure, shortened: (§1)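 CA-MRSA USA300 LAC derivative JE2 and single transposon insertion mutants derived from JE2, each lacking an extracellular protease gene, were exposed to peptides up to 30 μM. The read-out was percent growth inhibition. Peptides were dissolved in PBS, and tests were run in triplicate.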

[4] = system: Staphylococcus aureus; assay: Antimicrobial activity against Staphylococcus aureus NE1740 harboring single transposon insertion mutation in staphopain A at 30 uM incubated for 18 hrs relative to control; type: functional; procedure, shortened: as §1
[5] = system: Staphylococcus aureus; assay: Antimicrobial activity against Staphylococcus aureus NE934 harboring single transposon insertion mutation in staphopain B at 30 uM incubated for 18 hrs relative to control; type: functional; procedure, shortened: as §1
[6] = system: Acinetobacter baumannii; assay: Anti-infective activity against Acinetobacter baumannii ATCC 19606 infected in neutropenic CD-1 mouse deep thigh infection model assessed as reduction in bacterial load at 0.16 mg/kg, ip measured after 4 days; type: functional, organism-based; conditions: time 4.0 day
Procedure, shortened: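 Neutropenic mice infected intramuscularly in right thigh with 10⁶ cells per mL A. baumannii ATCC 19606; single intraperitoneal peptide dose at 10× MIC; bacterial load determined 4 days after treatment (euthanized day 8); n = 6 per group from three inocula; one-way ANOVA with Dunnett's test versus untreated.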

[7] = Toxicity in immunosuppressed Balb/c mouse excisional dorsal wound infection model infected with Acinetobacter baumannii NCTC 13301 assessed as body weight loss at about 10 mg/kg treated for 7 days once daily measured after 45 days; type: organism-based; conditions: in vivo, 1080 h, time 45 day
Procedure, shortened: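 Excisional dorsal wound model in immunosuppressed mice infected with 5 × 10⁴ cells per mL of A. baumannii. Treated, PBS-treated and untreated groups were compared. Body weight and survival were followed for 45 days.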

[8] = Toxicity in immunosuppressed Balb/c mouse excisional dorsal wound infection model infected with Acinetobacter baumannii NCTC 13301 assessed as decrease in animal survival at about 10 mg/kg treated for 7 days once daily measured after 45 days; type: organism-based; conditions: in vivo, 1080 h, time 45 day
[9] = system: Klebsiella pneumoniae; assay: Depolarization of cytoplasmic membrane in Klebsiella pneumoniae ATCC 13883 at MIC measured for 45 mins by DiSC3-(5) dye based assay; type: functional, organism-based
Procedure, shortened: (§2)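 Bacteria loaded with membrane-potential dye DiSC3-(5), then treated with peptide at its MIC for the respective strain; depolarization read as rise in dye fluorescence; polymyxin B and levofloxacin as reference antibiotics.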

[10] = system: Escherichia coli; assay: Depolarization of cytoplasmic membrane in Escherichia coli ATCC 11775 at MIC measured for 45 mins by DiSC3-(5) dye based assay; type: functional, organism-based; procedure, shortened: as §2
[11] = system: Klebsiella pneumoniae; assay: Induction of outer membrane permeabilization in Klebsiella pneumoniae ATCC 13883 measured for 20 mins by NPN uptake assay; type: functional, organism-based
Procedure, shortened: (§3)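 Outer-membrane permeabilization of Gram-negative bacteria read as rise in fluorescence of the lipophilic dye NPN, which enters only when outer-membrane integrity is compromised. Peptides applied at their MIC against the respective strain; polymyxin B and levofloxacin as reference antibiotics. Triplicates.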

[12] = system: Acinetobacter baumannii; assay: Induction of outer membrane permeabilization in Acinetobacter baumannii ATCC 19606 measured for 20 mins by NPN uptake assay; type: functional, organism-based
[13] = system: Pseudomonas aeruginosa; assay: Induction of outer membrane permeabilization in Pseudomonas aeruginosa PAO1 measured for 20 mins by NPN uptake assay; type: functional, organism-based; procedure, shortened: as §3
[14] = system: A498; assay: Anti-cancer activity against human A498 cells incubated for 72 hrs by Cell Titer Glo assay; type: functional, cell-based; conditions: A498, 72 h
[15] = system: A549; assay: Anti-cancer activity against human A549 cells incubated for 72 hrs by Cell Titer Glo assay; type: functional, cell-based; conditions: A549, 72 h
[16] = system: CAKI-1; assay: Anti-cancer activity against human CAKI-1 cells incubated for 72 hrs by Cell Titer Glo assay; type: functional, cell-based; conditions: CAKI-1, 72 h
[17] = system: DU-145; assay: Anti-cancer activity against human DU-145 cells incubated for 72 hrs by Cell Titer Glo assay; type: functional, cell-based; conditions: DU-145, 72 h
[18] = system: MDA-MB-435; assay: Anti-cancer activity against human MDA-MB-435 cells incubated for 72 hrs by Cell Titer Glo assay; type: functional, cell-based; conditions: MDA-MB-435, 72 h
[19] = system: MOLT-4; assay: Anti-cancer activity against human MOLT-4 cells incubated for 72 hrs by Cell Titer Glo assay; type: functional, cell-based; conditions: MOLT-4, 72 h
[20] = system: SK-OV-3; assay: Anti-cancer activity against human SK-OV-3 cells incubated for 72 hrs by Cell Titer Glo assay; type: functional, cell-based; conditions: SK-OV-3, 72 h
[21] = system: T47D; assay: Anti-cancer activity against human T47D cells incubated for 72 hrs by Cell Titer Glo assay; type: functional, cell-based
[22] = system: SUD4; assay: Anti-cancer activity against human SU-DHL-4 cells incubated for 24 hrs by WST assay; type: functional, cell-based; conditions: SU-DHL-4, 24 h
[23] = system: K562; assay: Anti-cancer activity against human K562 cells at 10 uM incubated for 30 mins; type: functional, cell-based
[24] = system: HL-60; assay: pH-dependent anticancer activity against human HL-60 cells in RPMI medium at 10 uM incubated for 1 hr; type: functional, cell-based
Procedure, shortened: (§4)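 Cells cultured in RPMI, DMEM or PBS, each adjusted to pH 8, 7 or 6, plus one unadjusted (~7.6). Peptide at 10 μM for only 1 h, to limit pH drift from CO₂-bicarbonate buffering. Cell viability read. Controls were melittin, ampicillin and PBS. Two independent repetitions; effects analysed by ANOVA.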

[25] = system: HL-60; assay: pH-dependent anticancer activity against human HL-60 cells in DMEM medium at 10 uM incubated for 1 hr; type: functional, cell-based; procedure, shortened: as §4
[26] = system: HL-60; assay: pH-dependent anticancer activity against human HL-60 cells in PBS medium at 10 uM incubated for 1 hr; type: functional, cell-based; procedure, shortened: as §4
[27] = system: K562; assay: pH-dependent anticancer activity against human K562 cells in RPMI medium at 10 uM incubated for 1 hr; type: functional, cell-based; procedure, shortened: as §4
[28] = system: K562; assay: pH-dependent anticancer activity against human K562 cells in PBS medium at 10 uM incubated for 1 hr; type: functional, cell-based; procedure, shortened: as §4
[29] = system: HCT-116; assay: pH-dependent anticancer activity against human HCT-116 cells in RPMI medium at 10 uM incubated for 1 hr; type: functional, cell-based; procedure, shortened: as §4
[30] = system: HCT-116; assay: pH-dependent anticancer activity against human HCT-116 cells in DMEM medium at 10 uM incubated for 1 hr; type: functional, cell-based; procedure, shortened: as §4
[31] = system: MCF7; assay: pH-dependent anticancer activity against human MCF7 cells in RPMI medium at 10 uM incubated for 1 hr; type: functional, cell-based; procedure, shortened: as §4
[32] = system: T-cell line; assay: Cytotoxicity against human T-lymphocytes assessed as deleterious effect upto 50 uM by flow cytometry; type: toxicity, cell-based
Procedure, shortened: (§5)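 Whole blood from a healthy donor treated with peptides up to 50 μM; effect on B and T lymphocytes, granulocytes and monocytes assessed.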

[33] = Cytotoxicity against human granulocytes assessed as deleterious effect upto 50 uM by flow cytometry; type: toxicity, cell-based; conditions: granulocyte; procedure, shortened: as §5

With H-KKKKLKKILKKLFQFINQLDNQLQDIKQNK-NH2 the Activity [1] was “Non-Toxic”, the IC50 at 1 h [2] was over 50000 nM and the inhibition at 30 µM [3] was under 45%. The inhibition at 30 µM [4] was under 45%, the inhibition at 30 µM [5] was under 45% and the Activity [6] was “Active”. For the same substance, the Activity [7] was “Toxic”, the Activity [8] was “Toxic” and the Activity [9] was “Active”. The Activity [10] was “Active”, the Activity [11] was “Active” and the Activity [12] was “inactive”. The Activity [13] was “Active”, the pIC50 [14] was 6.00 and the pIC50 [15] was 6.00. It also gave a pIC50 [16] of 6.00, a pIC50 [17] of 6.00 and a pIC50 [18] of 6.00. The pIC50 [19] was 6.00, the pIC50 [20] was 6.00 and the pIC50 [21] was 6.00. For the same substance, the pIC50 [22] was at least 5.00, the Activity [23] was “Active” and the Activity [24] was “Active”. The Activity [25] was “Active”, the Activity [26] was “Active” and the Activity [27] was “Active”. For the same substance, the Activity [28] was “Active”, the Activity [29] was “Active” and the Activity [30] was “Active”. The Activity [31] was “Active”, the Activity [32] was “Non-Toxic” and the Activity [33] was “Non-Toxic”.
